Laboratory results reported in ChEMBL document CHEMBL5647697, “Akt inhibition synergizes with polycomb repressive complex 2 inhibition in the treatment of multiple myeloma” (2019).
The source made the active and inactive calls. The rule behind the calls is not given here.

Assays:
[1] = tested on: MM1.S; experiment: Synergistic activity against human MM.1S cells assessed as combination index […] at 0.125 uM incubated for 48 hrs by […]; type: functional
Summary of the method: (§1)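 Cells were exposed to the EZH2/EZH1 inhibitor (UNC1999 or GSK126) for 72 h in total, with the Akt inhibitor added for the last 48 h. Viability was read by MTS assay relative to untreated control cells, in triplicate. The combination index for each dose pair came from isobologram analysis.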

[2] = tested on: OPM-2/BTZ; experiment: Synergistic activity against human OPM-2/BTZ cells assessed as combination index preincubated in presence of 2.5 uM UNC1999 for 72 hrs followed by compound addition at 0.5 uM incubated for 48 hrs by MTT assay; type: functional
[3] = tested on: MM1.S; experiment: Downregulation of phospho-Rb protein expression in human MM1.S cells incubated at 0.3 to 3 micromol/L for 48 hrs by Western blot analysis; type: functional, cell-based; conditions: dose 0.3-3 µmol/L
Summary of the method: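 MM.1S and H929 cells given TAS-117 at the indicated doses for 48 h. Protein levels assessed by immunoblot.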

[4] = tested on: OPM-2/BTZ; experiment: Synergistic activity against human OPM-2/BTZ cells assessed as combination index preincubated in presence of 2.5 uM GSK126 for 72 hrs followed by compound addition at 0.5 uM incubated for 48 hrs by MTT assay; type: functional
[5] = tested on: OPM-2/BTZ; experiment: Downregulation of EZH2 mRNA expression in human OPM-2/BTZ cells at 3 micromol/L after 24 hrs by qRT-PCR analysis; type: functional, cell-based; conditions: dose 3.0 µmol/L
[6] = tested on: NCI-H929; experiment: Induction of apoptosis in human NCI-H929 cells assessed as necrotic cells at 2 micromol/L incubated for 12 hrs by annexin V/PI staining based flow cytometry (reference value: 2.61%); type: functional; conditions: dose 2 µmol/L, at 2 µM
[7] = tested on: OPM-2/BTZ; experiment: Synergistic activity against human OPM-2/BTZ cells assessed as combination index preincubated in presence of 2.5 uM GSK126 for 72 hrs followed by compound addition at 1 uM incubated for 48 hrs by MTT assay; type: functional
[8] = tested on: MM1.S; experiment: Induction of apoptosis in human MM1.S cells assessed as necrotic cells preincubated in presence of 5 micromol/L UNC1999 for 48 hrs followed by compound addition at 2 micromol/L incubated for 12 hrs by annexin V/PI staining based flow cytometry (reference value: 0.17%); type: functional; conditions: dose 2 µmol/L, at 2 µM
[9] = tested on: MM1.S; experiment: Downregulation of E2F2 mRNA expression in human MM1.S cells incubated at 0.3 to 3 micromol/L for 24 hrs by qRT-PCR analysis; type: functional, cell-based; conditions: dose 0.3-3 µmol/L
Summary of the method: (§2)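 MM.1S and H929 cells given TAS-117 at the indicated doses for 24 h. mRNA measured by RT-qPCR, fold change after normalization to GAPDH; SD of triplicates; significance versus untreated control.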

[10] = tested on: MM1.S; experiment: Induction of apoptosis in human MM1.S cells assessed as early apoptotic cells at 2 micromol/L incubated for 12 hrs by annexin V/PI staining based flow cytometry (reference value: 8.03%); type: functional; conditions: dose 2 µmol/L, at 2 µM
[11] = tested on: MM1.S; experiment: Synergistic activity against human MM.1S cells assessed as combination index […] in presence of 2.5 uM UNC1999 […] at 0.5 uM incubated for 48 hrs by […]; type: functional; summary of the method: as §1
[12] = tested on: OPM-2/BTZ; experiment: Downregulation of phospho-Rb protein expression in human OPM-2/BTZ cells incubated at 0.3 to 3 micromol/L for 48 hrs by Western blot analysis; type: functional, cell-based; conditions: dose 0.3-3 µmol/L
[13] = tested on: OPM-2; experiment: Synergistic activity against human OPM-2 cells assessed as combination index preincubated in presence of 1.25 uM GSK126 for 72 hrs followed by compound addition at 2.5 uM incubated for 48 hrs by MTT assay; type: functional
[14] = tested on: NCI-H929; experiment: Synergistic activity against human NCI-H929 cells assessed as combination index […] at 0.5 uM incubated for 48 hrs by […]; type: functional; summary of the method: as §1
[15] = tested on: MM1.S; experiment: Downregulation of E2F1 mRNA expression in human MM1.S cells incubated at 0.3 to 3 micromol/L for 24 hrs by qRT-PCR analysis; type: functional, cell-based; conditions: dose 0.3-3 µmol/L; summary of the method: as §2
[16] = tested on: OPM-2; experiment: Synergistic activity against human OPM-2 cells assessed as combination index preincubated in presence of 5 uM GSK126 for 72 hrs followed by compound addition at 5 uM incubated for 48 hrs by MTT assay; type: functional
[17] = tested on: NCI-H929; experiment: Upregulation of EZH1 mRNA expression in human NCI-H929 cells at 0.03 to 3 micromo/L at 6 to 48 hrs by qRT-PCR analysis; type: functional, cell-based; conditions: dose 0.03-3 µmol/L, time 6-48 hrs
Summary of the method: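 EZH1 mRNA was measured by qRT-PCR in MM.1S and H929 cells. Dose series: cells were treated with graded TAS-117 for 24 h. Time course: cells were treated with 3 μmol/L for the indicated times. Fold change is after GAPDH normalization, relative to the untreated control. Data are SD of triplicates.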

[18] = tested on: OPM-2/BTZ; experiment: Synergistic activity against human OPM-2/BTZ cells assessed as combination index preincubated in presence of 1.25 uM GSK126 for 72 hrs followed by compound addition at 2 uM incubated for 48 hrs by MTT assay; type: functional
[19] = tested on: NCI-H929; experiment: Synergistic activity against human NCI-H929 cells assessed as combination index […] compound addition at 0.25 uM incubated for 48 hrs by […]; type: functional; summary of the method: as §1
[20] = tested on: NCI-H929; experiment: Induction of apoptosis in human NCI-H929 cells assessed as viable cells preincubated in presence of 5 micromol/L UNC1999 for 48 hrs followed by compound addition at 2 micromol/L incubated for 12 hrs by annexin V/PI staining based flow cytometry (reference value: 95.6%); type: functional; conditions: dose 2 µmol/L, at 2 µM
[21] = tested on: MM1.S; experiment: Downregulation of EZH2 protein expression in human MM1.S cells at 0.3 to 5 micromol/L for 6 to 48 hrs by Western blot analysis; type: functional, cell-based; conditions: dose 0.3-5 µmol/L, time 6-48 hrs
Summary of the method: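 MM.1S and H929 cells exposed to TAS-117 at the indicated doses for 48 h, or to 5 μmol/L for the indicated times. Immunoblot with GAPDH, Akt and H3 as loading controls; EZH2 quantified relative to GAPDH.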

[22] = tested on: NCI-H929; experiment: Induction of apoptosis in human NCI-H929 cells assessed as necrotic cells preincubated in presence of 5 micromol/L UNC1999 for 48 hrs followed by compound addition at 2 micromol/L incubated for 12 hrs by annexin V/PI staining based flow cytometry (reference value: 2.61%); type: functional; conditions: dose 2 µmol/L, at 2 µM
[23] = tested on: NCI-H929; experiment: Downregulation of EZH2 mRNA expression in human NCI-H929 cells at 0.3 to 3 micromol/L after 24 hrs by qRT-PCR analysis; type: functional, cell-based; conditions: dose 0.3-3 µmol/L; summary of the method: as §2
[24] = tested on: NCI-H929; experiment: Downregulation of E2F1 protein expression in human NCI-H929 cells incubated at 0.3 to 3 micromol/L for 48 hrs by Western blot analysis; conditions: dose 0.3-3 µmol/L
[25] = tested on: MM1.S; experiment: Induction of apoptosis in human MM1.S cells assessed as viable cells preincubated in presence of 5 micromol/L UNC1999 for 48 hrs followed by compound addition at 2 micromol/L incubated for 12 hrs by annexin V/PI staining based flow cytometry (reference value: 88.2%); type: functional; conditions: dose 2 µmol/L, at 2 µM
[26] = tested on: MM1.S; experiment: Downregulation of EZH2 mRNA expression in human MM1.S cells transduced with EZH1 at 0.3 micromol/L after 24 hrs by qRT-PCR analysis; type: functional, cell-based; conditions: dose 0.3 µmol/L
Summary of the method: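 EZH1-shRNA or shLuc lentivirus-transduced MM.1S cells treated with TAS-117 at the indicated doses for 24 h. EZH2 mRNA by RT-qPCR, fold change normalized to GAPDH.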

C[C@]1(O)C[C@@](N)(c2ccc(-c3nc4n(c3-c3ccccc3)COc3ccncc3-4)cc2)C1 [PIFUSERTIB]
CI [1]: 0.532
CI [2]: 0.499
Activity [3]: Active
CI [4]: 0.296
Activity [5]: Active
Activity [6]: 0.35%
CI [7]: 0.359
Activity [8]: 1.04%
Activity [9]: Active
Activity [10]: 9.49%
CI [11]: 0.277
Activity [12]: Active
CI [13]: 2.465
CI [14]: 4.395
Activity [15]: Active
CI [16]: 5.39
Activity [17]: Dose-Dependent Effect
CI [18]: 0.203
CI [19]: 7.428
Activity [20]: 70.4%
Activity [21]: Active
Activity [22]: 2.15%
Activity [23]: Active
Activity [24]: Active
Activity [25]: 33%
Activity [26]: Active
